Screens as filed in PubChem BioAssay.
Most compounds without a hit are left out; they make up all but 1.7% or so of the library.
TPT1 inhibitor: Candida albicans TPT1 enzyme inhibitors, primary screen, biochemical, fluorescence polarization. tRNA 2'-phosphotransferase TPT1 (Candida albicans SC5314). recombinant caTPT1, FP RNA substrate dephosphorylation. AID 1962, 2009. 300,000 tested, 0.81% active. inhibition, % at 5 µM;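 active means inhibition above the mean of all tested compounds plus 3 SD, set per screening campaign, cut at about 24% in these data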;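 further: plate controls were DMSO alone for no effect and ferristatin control at 100 nM for full effect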
CSN deneddyl inh: inhibitors of CSN-mediated cullin deneddylation, primary screen, biochemical, fluorescence polarization, uHTS | inhibition, % at 12.5 µM | Purified CSN, SCF-Nedd8-OG deneddylation | 360,000 tested, 0.38% active;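 active means pattern-corrected inhibition above about 35%, with an unprinted fluorescence ratio check between 0.5 and 1.5, limit read from the data, passing the limit was not always enough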;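 further: 0% = enzyme with substrate and 100% = substrate without enzyme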
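Assay system: HEK293T-derived human Csn5 enzyme; quantity: 0.24 nM enzyme; medium: Tris/NaCl/DTT buffer, pH 7.5; also added: substrate SCFSkp2-Nedd8OG, 10 nM; doses: 12.5 µM compound; schedule: 90 min reaction at room temperature; signal: FP; read-out: % inhibition of substrate cleavage by Csn5; benchmarks: substrate-only high control, full reaction low control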
IDE cell activ: human IDE activators in live cells, primary screen, fluorescence polarization, HEK cells, FAbeta-B substrate | Insulin-degrading enzyme (Homo sapiens), P14735 | FAbeta-B cleavage; 0% vehicle, 100% cell-free pure enzyme wells | activation, % at 5.96 µM | 340,000 tested, 0.073% active;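 active means activation above the mean of all tested compounds plus 3 SD, set per screening campaign, cut at about 17% in these data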
HNF4A DNA FP: change in binding of human HNF4A to DNA, primary screen, biochemical, fluorescence polarization, FITC-DNA; AID 1224865, 2016; 1 h; 360,000 tested, 0.3% active; Hepatocyte nuclear factor 4-alpha (Homo sapiens), P41235; activity change, % at 10 µM; in the data active means activity change above about 30%, passing the limit was not always enough
Target sequence (P41235 whole entry, looked up): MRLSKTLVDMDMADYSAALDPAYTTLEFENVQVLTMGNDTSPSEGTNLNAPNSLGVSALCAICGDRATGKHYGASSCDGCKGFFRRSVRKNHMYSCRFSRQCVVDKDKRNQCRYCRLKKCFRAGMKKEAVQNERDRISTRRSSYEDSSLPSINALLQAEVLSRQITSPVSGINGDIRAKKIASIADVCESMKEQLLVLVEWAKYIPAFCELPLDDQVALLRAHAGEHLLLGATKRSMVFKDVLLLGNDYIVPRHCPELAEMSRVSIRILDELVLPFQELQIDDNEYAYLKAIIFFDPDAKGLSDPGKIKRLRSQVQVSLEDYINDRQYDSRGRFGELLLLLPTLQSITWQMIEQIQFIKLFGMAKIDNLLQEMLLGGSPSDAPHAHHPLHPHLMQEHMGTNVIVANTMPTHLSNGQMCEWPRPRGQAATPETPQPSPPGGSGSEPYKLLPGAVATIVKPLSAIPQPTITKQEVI
Tb MetRS inh: T. brucei MetRS inhibitors, primary screen, biochemical, luminescence; methionyl-tRNA synthetase (Trypanosoma brucei brucei); purified T. brucei MetRS, ATP depletion, Kinase-Glo luminescence; inhibition, % at 11.9 µM; 360,000 tested, 0.4% active; AID 624268, 2012;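 active means inhibition above a per-plate cutoff of the control wells' mean inhibition plus 3 SD, cut at about 5.5% in these data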;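 further: 0% = DMSO wells median and 100% = median of wells with control inhibitor compound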
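Material: parasite MetRS enzyme / Replication: singlicate, one well per compound / Signal: luminescence of leftover ATP / Schedule: 2 h aminoacylation at 25 °C after 15 min preincubation / Medium: HEPES-MgCl2-KCl buffer plus DTT, spermine, BSA, pyrophosphatase / Doses: 11.9 µM single point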
IDE inh: human IDE inhibitors in live cells, primary screen, fluorescence polarization, HEK cells, FAbetaB substrate | AID 434962, 2010 | inhibition, % at 5.59 µM | 320,000 tested, 0.41% active | FAbetaB cleavage | Insulin-degrading enzyme (Homo sapiens), P14735;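 active means percent inhibition above the average of all tested compounds plus 3 SD, set per screening campaign, cut at about 16% in these data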;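 further: IDE supplied by intact live HEK cells; FP after avidin binding of uncleaved biotin substrate so inhibition keeps polarization high; 0% = DMSO wells and 100% = 60 µM reference IDE inhibitor Ii1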
TPT1 inh confirm: Candida albicans TPT1 inhibitors, confirmation, biochemical, fluorescence polarization, triplicate. shares compounds with TPT1 inhibitor. recombinant caTPT1, RNase T1 coupled. inhibition, % at 5 µM. 2,400 tested, 74% active. AID 2149, 2009;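 active means inhibition above the primary screen limit, the mean inhibition of all tested compounds plus 3 SD, cut at about 25% in these data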
RNase T1 counter: RNase T1 inhibitors, counter-screen for TPT1 inhibitor project, biochemical, fluorescence polarization. shares compounds with TPT1 inhibitor. RNase T1 cleavage, 1536-well. inhibition, % at 5 µM. 2,400 tested, 83% active. AID 2153, 2009;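 active means inhibition above the solvent-only control well mean plus 3 SD, limit set per screening run, cut at about 23% in these data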;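 further: plate controls were DMSO wells with enzyme for no effect and wells without RNase T1 for full effect; inhibitors block cleavage so intact labeled substrate keeps polarization high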
Target sequence (P00651 whole entry, looked up): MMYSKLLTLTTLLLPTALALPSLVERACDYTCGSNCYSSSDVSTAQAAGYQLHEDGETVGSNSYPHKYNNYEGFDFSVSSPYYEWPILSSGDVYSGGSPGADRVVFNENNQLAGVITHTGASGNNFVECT
The depositor's hits bear a star; x = no result shown.

SMILES	TPT1 inhibitor	CSN deneddyl inh	IDE cell activ	HNF4A DNA FP	Tb MetRS inh	IDE inh	TPT1 inh confirm	RNase T1 counter
CC1(c2ccc(Cl)cc2)NC(=O)N(CN2CCOCC2)C1=O (stereo not given)	-1.0	-1.4	-1.9	-0.6	-0.1	3.9	x	x
N=c1n(CC(=O)c2ccc([N+](=O)[O-])cc2)c2ccccc2n1Cc1ccccc1Cl	-0.3	-4.8	-0.5	5.9	-1.5	0.3	x	x
COc1ccc2cc(C(=O)/C=C/c3cc(OC)c(O)c(OC)c3)ccc2c1	3.9	8.4	-8.5	-0.6	-0.3	7.0	x	x
CSc1nc(COC(=O)NC(C)C)c(COC(=O)NC(C)C)n1Cc1ccccc1	x	-1.1	x	-2.1	-0.4	x	x	x
CC[C@H](C)/C=C(C)/C=C/C1=CC2=CC(=O)[C@]3(C)OC(=O)[C@@H](C(C)=O)[C@@H]3C2=CO1	26.6*	11.5	2.0	4.3	0.7	-0.5	29.1*	40.3*
CC1=C(C#N)C(=O)N(C2CCS(=O)(=O)C2)C(=O)/C1=C\c1ccco1 (stereo not given)	74.1*	x	x	x	x	7.6	85.4*	10.5
CCCCN(C(=O)c1cc2ccccc2o1)c1c(N)n(CCC)c(=O)[nH]c1=O	-1.6	4.7	0.0	-0.7	-0.2	2.0	x	x
C=CC(C)N1C(=O)S/C(=C\c2ccc(N3CCOCC3)cc2C)C1=O (stereo not given)	32.3*	6.6	-4.7	16.6	-1.0	8.7	57.0*	63.5*
Cc1cc(O)c2c(c1)C(=O)c1cc(O)cc(O)c1C2=O	26.7*	7.3	-4.4	14.2	-0.3	-4.8	43.9*	60.5*
CCOc1ccc(S(=O)(=O)Nc2nc3ccccc3nc2Nc2ccc(N3CCOCC3)cc2)cc1	28.5*	-15.9	1.8	-17.4	-0.3	5.5	10.0	17.4
O=C(CC1Nc2ccccc2NC1=O)c1ccccc1 (stereo not given)	73.0*	x	x	x	x	10.1	62.3*	73.1*
CCOC(=O)c1sc(=NC(=O)c2ccccc2)n(C)c1C	1.1	-5.6	2.0	-8.0	-0.2	-1.3	x	x
Oc1cccc(Nc2c3ccccc3nc3ccccc23)c1	53.5*	-5.0	0.4	-3.3	0.6	-4.9	4.0	11.2
O=C(CSc1nc2ccccc2s1)c1cc2ccccc2o1	55.6*	-1.6	-4.6	3.0	1.1	10.6	15.7	25.1*
O=C(NC(=S)Nc1ccccn1)c1cncc(Br)c1	3.4	3.4	3.7	66.2*	-0.4	-0.1	x	x
C#CCOCCOCCOCCNc1nc(N2CCN(C(=O)C([C@@H](C)O)n3cc([C@@H](N)CCCCN)nn3)CC2)nc(N2CCN(C(=O)C([C@@H](C)O)n3cc([C@@H](N)CCCCN)nn3)CC2)n1 (stereo not given in full)	x	-0.9	-2.2	7.5	-0.2	3.6	x	x
Cc1ccc(-n2nnnc2C(=Cc2ccc(N(C)C)cc2)c2nnnn2-c2ccc(C)cc2)cc1	14.9	15.3	1.8	19.8	-0.8	-2.7	x	x
COc1ccc(OC)c(CCNC(=O)Cn2nc(C)c3c(C)n(-c4ccc(C)cc4)nc3c2=O)c1	1.4	5.7	1.9	-4.6	-0.1	0.2	x	x
N#C/C(=C/c1ccc(N2CCOCC2)o1)c1ccc(Cl)cc1	163.4*	7.9	-48.0	137.6	-0.6	13.6	165.4*	155.2*
O=S(=O)(/N=C(/Nc1ccc(F)cc1F)c1ccccc1)c1ccc(Br)cc1	-1.4	x	x	x	x	-2.3	x	x
CN(CC(=O)Nc1ccc(Cl)cc1)C(=O)CN1C(=O)C2CCCCC2C1=O (stereo not given)	x	1.0	x	-1.7	-0.2	x	x	x
Cc1cc(Nc2ccc([N+](=O)[O-])cc2)c2ccccc2n1	1.0	4.9	-3.1	4.8	0.9	1.2	x	x
C=CCn1c(O)c(/C=C2\C=NN=C2c2ccccc2)sc1=S	-0.1	-4.8	4.8	-0.1	0.6	4.5	x	x
O=C(c1[nH]c(C(F)(F)F)nc1-c1ccccc1)N1CCN(c2ncccc2C(F)(F)F)CC1	x	0.1	x	-2.1	-0.8	x	x	x
CC(=O)c1ccc(C(=O)Nc2sc3c(c2C(N)=O)CCN(Cc2ccccc2)C3)cc1	132.4*	43.7	-6.3	70.7	-0.2	7.4	139.7*	140.5*
SMILES	TPT1 inhibitor	CSN deneddyl inh	IDE cell activ	HNF4A DNA FP	Tb MetRS inh	IDE inh	TPT1 inh confirm	RNase T1 counter
N#C/C(=C\c1ccc(N2CCOCC2)c([N+](=O)[O-])c1)c1nc2ccccc2[nH]1	2.3	-3.4	11.9	-0.6	-0.4	-0.3	x	x
N#Cc1c(-c2cccs2)nc(SCC(=O)c2cccs2)[nH]c1=O	39.8*	17.4	-2.5	15.2	-1.0	-0.5	22.7	29.7*
O=C1c2cc(O)cc(O)c2C(=O)c2c1cc(O)c([C@@H](CO)CCO)c2O	16.8	29.6	5.1	19.1	0.8	0.5	x	x
Cc1ccc(C(=O)NCCn2c(N)c(C#N)c3nc4ccccc4nc32)cc1	35.9*	11.0	-2.3	7.7	0.9	2.6	49.4*	55.0*
COc1ccccc1/C=C/C=C1\Oc2c(ccc(O)c2CN2CCN(CCO)CC2)C1=O	39.4*	64.0	-29.6	40.1*	-0.1	16.1	46.0*	54.4*
COc1cc(C)c(CN2CCN(CC(=O)Nc3ccccc3C(=O)NC3CC3)CC2)cc1OC	x	2.5	5.5	0.3	-0.2	1.4	x	x
Cc1cc(C)cc(N2C(=O)CC(Sc3ncn[nH]3)C2=O)c1 (stereo not given)	-2.3	-1.7	0.5	-2.6	-0.1	-1.2	x	x
CCc1ccc(/C=C2\Oc3c(ccc(O)c3CN3CCN(C)CC3)C2=O)cc1	26.0*	4.0	-10.3	11.3	0.4	0.5	27.5*	37.6*
Cc1cc2c(c(=O)o1)C1(C(=O)N(CC(=O)O)c3ccccc31)C(C#N)=C(N)O2 (stereo not given)	37.2*	8.8	-2.9	3.1	-0.8	6.6	41.8*	48.8*
O=C(COC(=O)c1cc(=O)[nH]c2ccccc12)NC1CCCCC1	x	-3.4	-1.6	0.9	-0.1	7.8	x	x
C[C@H](CO)N1C[C@H](C)[C@@H](CN(C)C(=O)Nc2ccc3c(c2)OCO3)Oc2ccc(NC(=O)Cn3cnnn3)cc2C1=O	x	3.1	-0.9	3.9	-0.1	2.6	x	x
Cc1cc(C=C2C(=O)c3ccccc3C2=O)c(C)n1-c1ccc(C(=O)O)cc1	27.0*	23.9	-1.3	2.8	-0.4	4.0	34.8*	47.3*
CC(=O)Oc1ccc(C(=O)Nc2ccccc2C(=O)N2CCCC2)cc1	49.1*	-0.3	2.9	0.9	-0.8	5.4	3.9	7.9
O=C(NC1CCSC1=O)c1cccc(Cl)c1 (stereo not given)	30.8*	-2.6	-1.9	3.1	0.3	8.8	5.7	7.9
